Compound activity (PubChem)
UBC13 polyUb – blocks human UBC13 polyubiquitin chain formation | P61088 | TR-FRET | inhibition, % at 20 µM | 330,000 tested, 0.47% active; in the data active = inhibition above about 45%, passing the limit was not always enough
RAD54 branch – RAD54 (human) branch migration inhibition. RAD54 Holliday junction branch migration, FAM/BHQ fluorescence. inhibition, % at 10.4 µM. 360,000 tested, 0.14% active. AID 602329;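 active = mean normalized replicate activity at least 40 and at least half of replicates scoring 40 or more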;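 note: inhibitors cause a drop in the FAM fluorescence signal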
RAD52 inh – inhibitors of human RAD52 DNA annealing; inhibition, % at 18.7 µM; 360,000 tested, 0.46% active; recombinant RAD52 DNA annealing, FRET fluorescence; P43351; AID 651710;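 active = every replicate showing at least 50% inhibition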
Apaf-1 inh – inhibitors of human Apaf-1 apoptosome; O14727; reconstituted apoptosome caspase-3 activity, DEVD-Rh110 fluorescence; inhibition, % at 20 µM; 330,000 tested, 0.71% active; active = inhibition of at least 40% at 20 µM
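System – cell-free apoptosome with Apaf-1, procaspase-3 and caspase-9 · Buffer or medium – pH 7.5 Hepes buffer with CHAPS, BSA, DTT · Also added – cytochrome c with DEVD-Rh110 · Times – 30 min compound preincubation, 50 min activation, room temperature · Technique – Rh110 fluorescence intensity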
Neddylation inh – blocks human cullin neddylation; TR-FRET cullin neddylation, biochemical; 360,000 tested, 0.58% active; AID 651699; P61081+Q13564; calls only at 25 µM; in the data active = inhibition above about 36%
Target sequence (P61081 whole entry, looked up): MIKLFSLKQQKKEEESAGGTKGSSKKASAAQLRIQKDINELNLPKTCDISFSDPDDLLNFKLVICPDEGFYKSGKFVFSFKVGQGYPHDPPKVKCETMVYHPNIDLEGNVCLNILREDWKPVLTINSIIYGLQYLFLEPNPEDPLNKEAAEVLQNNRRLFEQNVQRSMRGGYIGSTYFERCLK
Target sequence (Q13564 whole entry, looked up): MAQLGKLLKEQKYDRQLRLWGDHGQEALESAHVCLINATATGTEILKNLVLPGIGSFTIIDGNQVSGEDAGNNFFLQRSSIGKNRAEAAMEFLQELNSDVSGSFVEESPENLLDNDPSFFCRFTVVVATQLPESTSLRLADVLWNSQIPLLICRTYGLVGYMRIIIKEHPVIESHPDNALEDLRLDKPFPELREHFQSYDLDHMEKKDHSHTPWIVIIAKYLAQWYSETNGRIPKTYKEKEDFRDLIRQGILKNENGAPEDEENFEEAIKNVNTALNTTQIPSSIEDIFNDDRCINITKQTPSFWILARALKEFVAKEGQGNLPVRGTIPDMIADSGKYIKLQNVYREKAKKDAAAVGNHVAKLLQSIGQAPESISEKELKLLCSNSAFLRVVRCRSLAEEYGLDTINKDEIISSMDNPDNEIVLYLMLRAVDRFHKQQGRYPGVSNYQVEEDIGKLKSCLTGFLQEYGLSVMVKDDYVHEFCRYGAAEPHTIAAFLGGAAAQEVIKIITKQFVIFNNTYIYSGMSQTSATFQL
FID counter – displaces DNA intercalator in HCV helicase counter-screen | inhibition, % at 7.9 µM | 290,000 tested, 0.17% active | DNA fluorescent intercalator displacement, fluorescence | AID 1845; in the data active = inhibition above about 37%;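 note: higher means more ethidium bromide displaced from hairpin DNA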
DNA binder FP – DNA binding artifact in RAD52 counter-screen; AC50, µM; 1,000 tested, 8% active; AID 652128; Salmon sperm DNA/acridine orange FP displacement; shares compounds with RAD52 inh;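 active = fitted half-maximal concentration for signal loss at or below twice the highest dose tested, in every separate run, actives reach about 64 µM in these data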
A number is an active result. An excerpt weighted towards active compounds, which were near 1.6% of everything screened.

Screening COCC(=O)N(C)C[C@H]1Oc2cc(-c3ccncc3)ccc2S(=O)(=O)N([C@H](C)CO)C[C@H]1C returned RAD54 branch inactive and RAD52 inh inactive.
`NCCCC[C@H]1CNC(=S)N1CCc1cc(C(F)(F)F)cc(C(F)(F)F)c1` gave UBC13 polyUb inactive, RAD54 branch inactive, RAD52 inh 66.7, Apaf-1 inh inactive, Neddylation inh inactive, FID counter inactive and DNA binder FP inactive.
`C[C@@H]1CN([C@H](C)CO)C(=O)c2cccc(NS(C)(=O)=O)c2O[C@@H]1CN(C)S(=O)(=O)c1cn(C)cn1` gave RAD54 branch inactive and RAD52 inh inactive.
`CC(C)NC(=O)N1CC(c2ccccc2)C(c2ccc(Cl)cc2)=N1` (stereo not drawn) gave UBC13 polyUb inactive, RAD54 branch inactive, RAD52 inh 97.5, Apaf-1 inh inactive, Neddylation inh inactive, FID counter inactive and DNA binder FP inactive.
`CCCNC1=CC(=O)CC(C)(C)C1` gave UBC13 polyUb inactive, RAD52 inh 97.6, Apaf-1 inh inactive, Neddylation inh inactive, FID counter inactive and DNA binder FP inactive.
Cc1cc2ccccc2n1CCNC(=O)C1CCCC1 was read as UBC13 polyUb inactive, Apaf-1 inh inactive, Neddylation inh inactive and FID counter inactive.
For COc1ccc(S(=O)(=O)Nc2cccc3c2O[C@@H](CN(C)Cc2ccccc2)[C@@H](C)CN([C@H](C)CO)C3=O)cc1 the results were RAD54 branch inactive and RAD52 inh inactive.
`COc1ccc2c3c(n(C)c2c1)[C@@H](CO)N(C(=O)CN(C)C)CC31CN(S(C)(=O)=O)C1` gave RAD52 inh inactive.
`COC(=O)C1C(O)=C(C=NCc2ccccc2)C(=O)CC1(C)C` (stereo not drawn) gave UBC13 polyUb inactive, RAD54 branch inactive, Apaf-1 inh inactive, Neddylation inh inactive and FID counter inactive.
Screening O=C(C[C@@H]1CC[C@@H](NC(=O)Nc2ccc(F)cc2)[C@H](CO)O1)NCc1ccccn1 returned RAD54 branch inactive and RAD52 inh inactive.
For CC(C)NC(=O)Nc1cccc2c1O[C@H](CN(C)S(=O)(=O)c1ccc(Cl)cc1)[C@@H](C)CN([C@@H](C)CO)C2=O the results were RAD54 branch inactive and RAD52 inh inactive.
Screening C/C=C(\C)C(=O)NCCN1C2=NC[C@H](Cc3ccccc3)N2C[C@H]1Cc1ccc(O)cc1 returned UBC13 polyUb inactive, RAD54 branch inactive, Apaf-1 inh inactive, Neddylation inh inactive and FID counter inactive.
`Cc1cccc(-c2ccc3[nH]c4c(c3c2)CCN2C[C@H]3[C@H](C)ON(C)[C@H]3C[C@@H]42)c1` gave RAD54 branch inactive, RAD52 inh 59.7, Neddylation inh inactive and DNA binder FP inactive.
CCCNc1nc(Cl)nc(NCc2cccnc2)n1 was read as UBC13 polyUb inactive, RAD52 inh 84.7, Apaf-1 inh inactive, Neddylation inh inactive, FID counter inactive and DNA binder FP inactive.
Screening CN(C)CCCN=c1cc(-c2ccccc2)oc2ccc(Cl)cc12 returned RAD52 inh 80.3, Neddylation inh inactive, FID counter inactive and DNA binder FP 27.5µM.
COCCNc1nc(NCc2cccc(OC)c2)c2sc(-c3ccccc3)cc2n1 was read as RAD54 branch inactive, RAD52 inh 80.2, Neddylation inh inactive and DNA binder FP inactive.
CCOC(=O)C1CCCN(c2cc(C)nc3cc(-c4ccc(Cl)cc4)nn23)C1 (stereo not drawn) was read as UBC13 polyUb inactive, RAD54 branch inactive, Apaf-1 inh inactive and FID counter inactive.
Screening C[C@H]1CN([C@@H](C)CO)C(=O)c2cccc(N(C)C)c2O[C@@H]1CN(C)S(=O)(=O)c1ccc(Cl)cc1 returned RAD54 branch inactive and RAD52 inh inactive.
C=CC[C@]12N=C(c3ccc(OCCCO)cc3)O[C@H]1c1ccccc1CN(Cc1ccccc1)C2=O was read as RAD54 branch inactive and RAD52 inh inactive.
For C[C@H](CO)N1C[C@H](C)[C@@H](CN(C)S(=O)(=O)c2ccc(F)cc2)OCCCC[C@H](C)Oc2ccc(NC(=O)Nc3ccccc3)cc2C1=O the results were RAD54 branch inactive.
Screening CC(=O)Nc1cccc(Oc2nc(NCCN(C)C)nc3ccsc23)c1 returned RAD54 branch inactive, RAD52 inh 89.5, Neddylation inh inactive and DNA binder FP inactive.
C[C@@H]1CN([C@H](C)CO)S(=O)(=O)c2ccc(-c3cccc(F)c3)cc2O[C@@H]1CN(C)C(=O)C1CC1 was read as RAD54 branch inactive and RAD52 inh inactive.
Screening CCOC(=O)c1c(CSCc2ccccc2)oc2ccc(O)c(CN(C)C)c12 returned UBC13 polyUb inactive, RAD54 branch inactive, RAD52 inh 61.5, Apaf-1 inh inactive, Neddylation inh inactive, FID counter inactive and DNA binder FP inactive.
For Cc1ccc(-c2ccc(C3[C@@H]4CN(C(=O)Nc5ccc(C(F)(F)F)cc5)C[C@H]3N4)cc2)cc1 (stereo partly drawn) the results were RAD52 inh inactive.
Screening COc1ccc(C=NNC(=O)c2ccccc2NS(=O)(=O)c2cccs2)cc1O returned UBC13 polyUb inactive, RAD54 branch inactive, RAD52 inh inactive, Apaf-1 inh inactive and Neddylation inh inactive.
`COc1ccc2c(c1OC)C(=O)OC2C1c2c(cc3c(c2OC)OCO3)CCN1C` (stereo not drawn) gave UBC13 polyUb inactive, RAD54 branch inactive, RAD52 inh inactive, Apaf-1 inh inactive, Neddylation inh inactive and FID counter inactive.
`Cc1ccc2sc(N(CCCN(C)C)C(=O)c3ccc(S(=O)(=O)N(C)C4CCCCC4)cc3)nc2c1C` gave UBC13 polyUb inactive, RAD54 branch inactive, RAD52 inh 61, Apaf-1 inh inactive, Neddylation inh inactive and DNA binder FP inactive.
`O=C(NC[C@H]1CC[C@H]2[C@H](CN2Cc2ccccc2F)O1)C1CCCCC1` gave RAD52 inh inactive.
`C=CCN1CCc2nc(N)sc2CC1` gave RAD54 branch inactive, RAD52 inh 66, Neddylation inh inactive, FID counter inactive and DNA binder FP inactive.
COc1ccccc1OCc1nc(C#N)c(NCCCn2ccnc2)o1 was read as UBC13 polyUb inactive, RAD54 branch inactive, RAD52 inh inactive, Apaf-1 inh inactive, Neddylation inh inactive and FID counter inactive.
O=C(CCn1nc(-c2ccc(Cl)cc2)ccc1=O)NCCCN1CCCCCC1 was read as UBC13 polyUb inactive, RAD54 branch inactive, RAD52 inh 63, Apaf-1 inh inactive, Neddylation inh inactive, FID counter inactive and DNA binder FP inactive.
For CC(C)c1ccc(CNc2nc(NCC3CC3)nc3ccsc23)cc1 the results were RAD54 branch inactive, RAD52 inh 71.1, Neddylation inh inactive and DNA binder FP inactive.
C#CCOCCOCCOCCNc1nc(N2CCN(C(=O)[C@H](CCCN=C(N)N)n3cc(C(N)[C@@H](C)CC)nn3)CC2)nc(N2CCN(C(=O)[C@H](CC(N)=O)n3cc([C@@H](N)C(C)C)nn3)CC2)n1 (stereo partly drawn) was read as UBC13 polyUb inactive, RAD54 branch inactive, RAD52 inh inactive, Apaf-1 inh inactive and Neddylation inh inactive.
